From ChEMBL document CHEMBL1150393, “Evaluation of radiolabeled (hetero)aromatic analogues of N-(2-diethylaminoethyl)-4-iodobenzamide for imaging and targeted radionuclide therapy of melanoma” (J Med Chem, 2008)

Columns and labels:
Conditions in all cases: in vivo
[1] = Biodistribution in tumor of C57BL/6 mouse bearing mouse B16-F0 cells at 0.74 to 0.92 MBq, iv after 3 hrs; type: ADME, organism-based, Neoplasm
Method in brief: (§1)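 [¹²⁵I]-labelled compound given iv by tail vein (0.1 µmol per mouse) to male C57BL6 mice bearing s.c. B16-F0 flank tumours (5 × 10⁵ cells in PBS). Two mice per time point were killed by CO₂, frozen in liquid nitrogen and cut into 40 µm cryosections, eight slices per mouse. Slice radioactivity was read on a multiwire proportional counter, converted to kBq/g and reported as %ID/g.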

[2] = Ratio of drug level in tumor to brain of C57BL/6 mouse bearing mouse B16-F0 cells at 0.74 to 0.92 MBq, iv after 3 hrs; type: ADME, organism-based
Method in brief: (§2)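 Tumour and organ radioactive concentrations came from whole-body cryosection counting (40 µm slices, eight per mouse, two mice per time) after tail-vein injection of the [¹²⁵I]-labelled compound (0.1 µmol) into male C57BL6 mice bearing s.c. B16-F0 melanoma. Each value is the ratio of the tumour concentration to the organ concentration.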

[3] = Biodistribution in Stomach content of C57BL/6 mouse bearing mouse B16-F0 cells at 0.74 to 0.92 MBq, iv after 1 hr; type: ADME, organism-based
Method in brief: (§3)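 Male C57BL6 mice with s.c. left-flank B16-F0 melanoma (5 × 10⁵ cells in PBS). Two mice per time point frozen in liquid nitrogen after CO₂ sacrifice. Eight 40 µm whole-body cryosections per mouse read by multiwire proportional counter. cpm/mm² converted to kBq/g and expressed as %ID/g.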

[4] = tested on: Spleen; assay: Biodistribution in spleen of C57BL/6 mouse bearing mouse B16-F0 cells at 0.74 to 0.92 MBq, iv after 3 hrs; type: ADME, organism-based; method in brief: as §1
[5] = Biodistribution in uvea of C57BL/6 mouse bearing mouse B16-F0 cells at 0.74 to 0.92 MBq, iv after 72 hrs; type: ADME, organism-based, Uveal tract; method in brief: as §1
[6] = tested on: Brain; assay: Biodistribution in brain of C57BL/6 mouse bearing mouse B16-F0 cells at 0.74 to 0.92 MBq, iv after 1 hr; type: ADME, organism-based; method in brief: as §3
[7] = tested on: Muscle tissue; assay: Biodistribution in muscle of C57BL/6 mouse bearing mouse B16-F0 cells at 0.74 to 0.92 MBq, iv after 3 hrs; type: ADME, organism-based; method in brief: as §3
[8] = Ratio of drug level in tumor to brain of C57BL/6 mouse bearing mouse B16-F0 cells at 0.74 to 0.92 MBq, iv after 6 hrs; type: ADME, organism-based; method in brief: as §2
[9] = Biodistribution in intestinal content of C57BL/6 mouse bearing mouse B16-F0 cells at 0.74 to 0.92 MBq, iv after 1 hr; type: ADME, organism-based; method in brief: as §3
[10] = tested on: Brain; assay: Biodistribution in brain of C57BL/6 mouse bearing mouse B16-F0 cells at 0.74 to 0.92 MBq, iv after 6 hrs; type: ADME, organism-based; method in brief: as §3
[11] = Biodistribution in intestinal content of C57BL/6 mouse bearing mouse B16-F0 cells at 0.74 to 0.92 MBq, iv after 6 hrs; type: ADME, organism-based; method in brief: as §3
[12] = Biodistribution in intestinal content of C57BL/6 mouse bearing mouse B16-F0 cells at 0.74 to 0.92 MBq, iv after 3 hrs; type: ADME, organism-based; method in brief: as §3
[13] = Ratio of drug level in tumor to liver of C57BL/6 mouse bearing mouse B16-F0 cells at 0.74 to 0.92 MBq, iv after 6 hrs; type: ADME, organism-based; method in brief: as §2
[14] = tested on: Liver; assay: Biodistribution in liver of C57BL/6 mouse bearing mouse B16-F0 cells at 0.74 to 0.92 MBq, iv after 3 hrs; type: ADME, organism-based; method in brief: as §3
[15] = tested on: Muscle tissue; assay: Biodistribution in muscle of C57BL/6 mouse bearing mouse B16-F0 cells at 0.74 to 0.92 MBq, iv after 1 hr; type: ADME, organism-based; method in brief: as §3
[16] = Biodistribution in tumor of C57BL/6 mouse bearing mouse B16-F0 cells at 0.74 to 0.92 MBq, iv after 72 hrs; type: ADME, organism-based, Neoplasm; method in brief: as §1
[17] = tested on: Pancreas; assay: Biodistribution in pancreas of C57BL/6 mouse bearing mouse B16-F0 cells at 0.74 to 0.92 MBq, iv after 3 hrs; type: ADME, organism-based; method in brief: as §3
[18] = tested on: Kidney; assay: Biodistribution in kidney of C57BL/6 mouse bearing mouse B16-F0 cells at 0.74 to 0.92 MBq, iv after 6 hrs; type: ADME, organism-based; method in brief: as §3
[19] = Ratio of drug level in tumor to lung of C57BL/6 mouse bearing mouse B16-F0 cells at 0.74 to 0.92 MBq, iv after 1 hr; type: ADME, organism-based; method in brief: as §2
[20] = tested on: Thyroid gland; assay: Biodistribution in thyroid of C57BL/6 mouse bearing mouse B16-F0 cells at 0.74 to 0.92 MBq, iv after 1 hr; type: ADME, organism-based; method in brief: as §1
[21] = Biodistribution in gall bladder of C57BL/6 mouse bearing mouse B16-F0 cells at 0.74 to 0.92 MBq, iv after 6 hrs; type: ADME, organism-based; method in brief: as §3
[22] = Biodistribution in gall bladder of C57BL/6 mouse bearing mouse B16-F0 cells at 0.74 to 0.92 MBq, iv after 3 hrs; type: ADME, organism-based; method in brief: as §3
[23] = tested on: Thyroid gland; assay: Biodistribution in thyroid of C57BL/6 mouse bearing mouse B16-F0 cells at 0.74 to 0.92 MBq, iv after 72 hrs; type: ADME, organism-based; method in brief: as §1
[24] = tested on: Pancreas; assay: Biodistribution in pancreas of C57BL/6 mouse bearing mouse B16-F0 cells at 0.74 to 0.92 MBq, iv after 6 hrs; type: ADME, organism-based; method in brief: as §3
[25] = tested on: Thyroid gland; assay: Biodistribution in thyroid of C57BL/6 mouse bearing mouse B16-F0 cells at 0.74 to 0.92 MBq, iv after 24 hrs; type: ADME, organism-based; method in brief: as §1
[26] = Biodistribution in intestinal content of C57BL/6 mouse bearing mouse B16-F0 cells at 0.74 to 0.92 MBq, iv after 24 hrs; type: ADME, organism-based; method in brief: as §3
[27] = Ratio of drug level in tumor to liver of C57BL/6 mouse bearing mouse B16-F0 cells at 0.74 to 0.92 MBq, iv after 24 hrs; type: ADME, organism-based; method in brief: as §2
[28] = tested on: Liver; assay: Biodistribution in liver of C57BL/6 mouse bearing mouse B16-F0 cells at 0.74 to 0.92 MBq, iv after 24 hrs; type: ADME, organism-based; method in brief: as §3
[29] = Biodistribution in Stomach content of C57BL/6 mouse bearing mouse B16-F0 cells at 0.74 to 0.92 MBq, iv after 72 hrs; type: ADME, organism-based; method in brief: as §3

Structure (SMILES)	Drug uptake [1] [% ID/g]	Ratio [2]	Drug uptake [3] [% ID/g]	Drug uptake [4] [% ID/g]	Drug uptake [5] [% ID/g]	Drug uptake [6] [% ID/g]	Drug uptake [7] [% ID/g]	Ratio [8]	Drug uptake [9] [% ID/g]	Drug uptake [11] [% ID/g]	Drug uptake [12] [% ID/g]	Ratio [13]	Drug uptake [14] [% ID/g]	Drug uptake [15] [% ID/g]	Drug uptake [16] [% ID/g]	Drug uptake [18] [% ID/g]	Ratio [19]	Drug uptake [20] [% ID/g]	Drug uptake [21] [% ID/g]	Drug uptake [25] [% ID/g]	other results
CCN(CC)CCNC(=O)c1ccc([125I])nc1.Cl.Cl	9.3	42.14	34.8	2.68	2.54	0.64		58.08	13.44	2.98	4.94	3.33	3.01	1.48	0.9	3.5	2.04	25.29	4.9	111.3	Drug uptake [22]: 6.78 % ID/g; Drug uptake [10]: 0.12 % ID/g; Drug uptake [23]: 178.8 % ID/g; Drug uptake [24]: 2.27 % ID/g; Drug uptake [17]: 2.53 % ID/g
CCN(CC)CCNC(=O)c1cnc2cc([125I])ccc2n1.Cl.Cl	27.7	26.87	24.33	4.69	25.26	2.34	0.86		15.22		17.45	5.4	8.87	2.04	12.5	7.69	2.17		33.38	94.22	Drug uptake [29]: 2.23 % ID/g; Ratio [27]: 14.54; Drug uptake [28]: 1.49 % ID/g
CCN(CC)CCNC(=O)c1ccc2cncc([125I])c2n1.Cl.Cl	13.9	32.18	17.58	0.93	13.06	0.35	0.43		32.83	43.48	47.65	7.69	2.27	0.86	3.3	1.2	9.86	20.16	28.67	115.66	Drug uptake [26]: 0.82 % ID/g; Drug uptake [22]: 41.51 % ID/g; Drug uptake [29]: 2.13 % ID/g

Further lines, with some results ahead:

Drug uptake [1] [% ID/g]	Ratio [2]	Drug uptake [3] [% ID/g]	Drug uptake [4] [% ID/g]	Drug uptake [5] [% ID/g]	Drug uptake [6] [% ID/g]	Drug uptake [7] [% ID/g]	Ratio [8]	Drug uptake [9] [% ID/g]	Drug uptake [11] [% ID/g]	Drug uptake [12] [% ID/g]	Ratio [13]	Drug uptake [14] [% ID/g]	Drug uptake [15] [% ID/g]	Drug uptake [16] [% ID/g]	Drug uptake [18] [% ID/g]	Ratio [19]	Drug uptake [20] [% ID/g]	Drug uptake [21] [% ID/g]	Drug uptake [25] [% ID/g]	Structure (SMILES)	other results
11.4	14.6	27.82	2.59	7.84	4.37	0.83	35.8	7.82	18.72	25.85	3.28	4.75	1.92	1.5	3.07	1.1				CCN(CC)CCNC(=O)c1ccc2cc([125I])ccc2c1.Cl	Drug uptake [10]: 0.25 % ID/g; Drug uptake [17]: 8.19 % ID/g
7.5	31.29	17.09		10.11	1.46	0.29		182.62	135.67	138.09	4.41	2.74	0.96	2	1.82	1.72	16.78		30.38	CCN(CC)CCNC(=O)c1cc2cc([125I])ccc2o1.Cl	Drug uptake [26]: 2.33 % ID/g; Drug uptake [23]: 15.7 % ID/g; Ratio [27]: 11.2; Drug uptake [28]: 0.45 % ID/g
